# Rows were chosen to be rich in hits. Some 3.8% of all compounds tested hit in one or more screens of this group.
# XiGFP reactiv – reactivates the inactive X chromosome in mouse fibroblasts | AID 743238 | activation, % at 7.58 µM | 0.055% of 360,000 active | XiGFP mouse fibroblasts, % GFP-positive cells imaging, 3 d; cells co-treated with 5-aza-dC sensitizer; scaled so ellipticine positive control = 100%;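 active = mean normalized replicate activation at least 10% and every replicate at or above 10%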;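 note: 0% = median of on-plate neutral control wells and 100% = ellipticine 6 µM median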
#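 Assay system: SV40-immortalized XiGFP fibroblast cells, line 68-5-11; buffer or medium: DMEM plus 5-aza-dC sensitizer; compound: one concentration, pinned; timing: compounds 3 days, fix/stain 15 min at room temperature; benchmarks: positive control ellipticine, 6 µM final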
# FGF22 binding – binders of recombinant human FGF22 by thermal shift. Q9HCT0. SYPRO orange fluorescence; percent of sucrose octasulfate shift, DMSO zero. activity (Tm shift, normalised), % at 9.99 µM. AID 651658. 1.5% of 340,000 active;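 active = mean Tm shift, scaled 0 neutral to 100 positive control, at about 1.3% or above, every replicate too, limit read from the data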
# Target sequence (Q9HCT0 whole entry, looked up): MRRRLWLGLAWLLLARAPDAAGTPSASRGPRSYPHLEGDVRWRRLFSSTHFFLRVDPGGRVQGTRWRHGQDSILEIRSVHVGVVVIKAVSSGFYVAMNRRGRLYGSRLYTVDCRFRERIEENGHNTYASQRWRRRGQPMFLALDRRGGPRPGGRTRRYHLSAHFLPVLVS
# ARNT TACC3 PPI – disrupts binding between human ARNT and TACC3 | Q9Y6A5 | inhibition, % at 9.99 µM | 0.66% of 390,000 active | AlphaScreen His-ARNT PAS-B/GST-TACC3 binding, luminescence; TACC3 fragment carries E629A point mutation;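 active = mean inhibition of replicates at least 50% and at least half of replicates each reaching 50%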;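 note: 0% = complete ARNT plus TACC3 wells and 100% = ARNT alone without TACC3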
# DENV2 CPE – DENV2-induced cell death inhibition; CPE inhibition, % at 9.99 µM; DENV2-infected cells, cytopathic effect rescue, plate reader; 1.7% of 350,000 active; in the data active = CPE inhibition above about 20%, passing the limit was not always enough; tested in BHK-21 cells;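 note: 0% = median of neutral control wells and 100% = median of positive control wells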
# SIRT5 inh – sirtuin-5 (human) deacylase inhibition; inhibition, % at 15 µM; Q9NXA8; 1.1% of 330,000 active; Purified SirT5, succinyl-peptide AMC, trypsin-coupled fluorescence; AID 652115; in the data active = inhibition above about 15%
# Target sequence (Q9NXA8 whole entry, looked up): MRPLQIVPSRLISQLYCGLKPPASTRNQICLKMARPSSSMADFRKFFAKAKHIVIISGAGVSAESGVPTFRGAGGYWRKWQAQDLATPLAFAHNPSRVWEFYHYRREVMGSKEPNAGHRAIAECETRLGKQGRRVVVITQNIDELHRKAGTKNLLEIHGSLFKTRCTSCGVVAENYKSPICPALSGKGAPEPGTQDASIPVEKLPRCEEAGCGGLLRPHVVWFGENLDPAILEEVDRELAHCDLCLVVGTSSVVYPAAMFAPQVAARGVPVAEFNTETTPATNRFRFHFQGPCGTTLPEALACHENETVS
# FN deposition inh – fibronectin deposition inhibition | AH1F fibroblasts, Alexa488-fibronectin deposition fluorescence, overnight | inhibition, % at 12.6 µM | 0.086% of 350,000 active | AID 743247;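 active = mean inhibition across replicates of 30% or more, regardless of how many single replicates reach that level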;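 note: positive control wells lacked labelled fibronectin entirely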
#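 Schedule: 1 h cell adhesion before compound, then overnight fibronectin incubation; test system: AH1F fibroblast monolayer depositing Alexa488-labelled fibronectin into matrix; quantity: 10000 AH1F cells per well; probe or stimulus: fluorescent fibronectin at 24 nM final; signal: fluorescence, ex 485 nm, em 525 nm; evaluation: percent inhibition as loss of matrix-bound fibronectin fluorescence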
# Numbers without * were called inactive; ? = inconclusive; · = no result given; + = active, no number; ! = not active in a repeat.
SMILES,XiGFP reactiv,FGF22 binding,ARNT TACC3 PPI,DENV2 CPE,SIRT5 inh,FN deposition inh
COc1ccc(CN(C)C[C@@H]2Oc3ccc(NC(=O)CCN4CCOCC4)cc3C(=O)N([C@@H](C)CO)C[C@H]2C)cc1,0,-1,6,21*,-2,·
CCN(CC)c1ccc(/C=C(\C#N)C(N)=O)cc1,0,43*,2,6,6,5
c1ccc(NC2=NCCN2CC2CCC2)cc1,0,0,-1,5,·,-8
C[C@H](CO)N1C[C@H](C)[C@@H](CN(C)S(=O)(=O)c2cccs2)Oc2ccc(NC(=O)NC3CCCCC3)cc2CC1=O,-1,0,·,17,1,-10
C[C@H](CO)N1C[C@H](C)[C@@H](CN(C)S(=O)(=O)c2cn(C)cn2)OCCCC[C@H](C)Oc2ccc(NC(=O)NC3CCCCC3)cc2C1=O,0,0,-15,?,3,·
CC(=O)OC1CCC2C3CCC4=CC(=O)CCC4(C)C3CCC2(C)[C@]1(C)O (some centres undefined),0,0,-9,106*,-3,-6
CO[C@H]1CN(C)C(=O)c2ccc(NC(=O)C3CCC3)cc2OC[C@@H](C)N(C(=O)CN(C)C)C[C@@H]1C,0,·,2,·,·,·
COc1ccc(-c2cc(-c3ccccc3)c(C#N)c(SCC(=O)O)n2)cc1,0,0,-18,-1,-8,-16
Nc1nc(-c2cccs2)c(CC(=O)O)s1,0,0,0,2,0,8
O=C(N/N=C/c1ccncc1)c1cc2ccccc2cc1O,0,0,13,-5,9,·
O=C(Nc1ccc2c(c1)[C@@H]1C[C@H](CC(=O)N3CCOCC3)O[C@H](CO)[C@@H]1O2)NC1CCCC1,0,0,-8,2,0,-6
c1ccc(CSCc2ccccc2)cc1,·,0,-5,?,1,·
CCOC(=O)[C@H]1[C@H]2COc3ccc(Br)cc3[C@@H]2N2C(=O)CN(Cc3ccco3)C(=O)[C@@]12C,0,0,-1,50*,·,2
Cn1c(N)c(C(=O)COC(=O)/C=C/c2ccc(Cl)cc2Cl)c(=O)n(C)c1=O,0,44*,·,-7,·,-8
CC(C)NC(=O)N1[C@H](CO)[C@@H]2c3ccccc3N(C(=O)Nc3ccc(F)cc3)C[C@@H]21,0,-1,-8,-10,1,·
Cc1noc(C)c1NC(=O)Nc1ccc2c(c1)C(=O)N([C@H](C)CO)C[C@@H](C)[C@@H](CN(C)Cc1ccc3c(c1)OCO3)O2,0,0,19,-8,-1,·
Cc1nn(C)cc1NC(=O)C[C@H]1CC[C@@H]2[C@H](COc3ccc(NC(=O)NC(C)C)cc3C(=O)N2C)O1,0,0,5,33*,-2,-6
COc1cc(/C=C/C(=O)OCC(=O)Nc2cc(S(=O)(=O)N3CCCCC3)ccc2C)ccc1O,0,0,2,22*,3,-2
CC(=O)N(C)C[C@@H]1Oc2ncc(-c3ccc(F)cc3)cc2C(=O)N([C@H](C)CO)C[C@H]1C,0,0,3,59*,-6,-2
NC(=O)CC(NC(=O)Cc1ccc(Cl)cc1)c1ccc(NCc2ccccc2)c([N+](=O)[O-])c1 (centres undefined),0,0,-2,28*,·,-10
C=CCn1c(CNc2ccccc2)nnc1SCC(=O)N/N=C/c1ccccc1O,·,·,+,·,·,·
C#CCSc1cc(C(F)(F)F)nc(-c2ccccn2)n1,0,0,-12,11,20*,6
CC1CCCCC12NC(=O)N(CC(=O)Nc1ccc(N3CCOCC3)cc1)C2=O (centres undefined),0,0,-2,?,16*,0
COc1ccc(S(=O)(=O)Nc2ccc3c(c2)C(=O)N([C@H](C)CO)C[C@@H](C)[C@H](CN(C)S(=O)(=O)c2ccc(C)cc2)OCCCC[C@H](C)O3)cc1,0,0,32,2,11,-5
N#C/C(=C\c1cccnc1)C(=O)Nc1ccc(C(=O)O)cc1,0,43*,·,9,1,10
SMILES,XiGFP reactiv,FGF22 binding,ARNT TACC3 PPI,DENV2 CPE,SIRT5 inh,FN deposition inh
COc1ccc(NC(=O)Nc2ccc3c(c2)C(=O)N([C@@H](C)CO)C[C@H](C)[C@@H](CN(C)C(=O)C2CCCCC2)OCCCC[C@H](C)O3)cc1,0,-1,-29,39*,1,·
C[C@@H]1CCCCO[C@@H](CN(C)C(=O)C2CCCCC2)[C@@H](C)CN([C@@H](C)CO)C(=O)c2cc(NC(=O)Nc3ccc(F)cc3)ccc2O1,0,-1,-2,21*,4,·
CC(C)(C)NC(=O)COc1coc(CN2CCN(Cc3ccccc3)CC2)cc1=O,0,0,-5,57*,-4,0
O=C(NNc1ccccc1C(F)(F)F)c1sccc1Br,0,0,0,0,20*,-8
COc1ccc(S(=O)(=O)Nc2ccc3c(c2)C(=O)N([C@@H](C)CO)C[C@H](C)[C@H](CN(C)Cc2ccncc2)OCCCC[C@@H](C)O3)cc1,0,-1,2,13,4,·
COc1ccc([C@H]2C[C@H](O)[C@@H](n3cc(COC(=O)c4ccccc4)nn3)CN2Cc2cccs2)cc1,0,0,·,15,0,0
O=[N+]([O-])c1ccc(O)c(/C=N/Nc2nc3ccccc3[nH]2)c1,0,0,83*,0,-7,11
C[C@H]1CN([C@@H](C)CO)C(=O)c2cc(C#CC3CCCCC3)cnc2O[C@H]1CN(C)S(=O)(=O)c1ccc(F)cc1,-1,0,-5,72*!,0,5
C[C@@H]1CN([C@@H](C)CO)C(=O)Cc2cc(NC(=O)CCCN(C)C)ccc2O[C@H]1CN(C)Cc1ccc(C(F)(F)F)cc1,0,0,10,-1,-6,·
COc1ccc(-c2ccc3c(c2)[C@H]2[C@H](CCN2S(=O)(=O)c2ccc(OC)cc2)[C@H](CO)N3)cc1,0,0,0,54*,·,15
Cc1cc(/C=C2/SC(=S)N(c3ccc([N+](=O)[O-])cc3)C2=O)c(C)n1-c1cccnc1,1,43*,2,10,-1,1
O=C(N[C@@H]1CC[C@H](CCn2cc(C3CCCC3)nn2)O[C@H]1CO)c1cccnc1,0,·,·,2,-3,1
CC(=O)Nc1ccc2c(c1)CC(=O)N(C)C[C@H](C)[C@@H](CN(C)C)O2,0,·,·,·,·,-10
COCC(=O)Nc1ccc2c(c1)C(=O)N(C)[C@@H]1CC[C@@H](CC(=O)NCc3cccc(F)c3)O[C@H]1CO2,0,0,10,3,·,-5
ClCCCc1cn(C[C@H]2CC[C@@H]([C@@H]3CC[C@H](Cn4cc(CCCCl)nn4)O3)O2)nn1,0,0,-3,22*,-1,-7
Cc1ccc(C(=O)O)cc1-c1ccc(/C=C2\SC(=O)N(CC(=O)Nc3ccccc3)C2=O)o1,0,0,-2,-2,3,2
O=C(Nc1ccc(N2CCCC2)cc1)c1ccccc1[N+](=O)[O-],0,0,-3,-1,-3,-16

# Compound activity: PubChem, Broad Institute
